Results from ChEMBL document CHEMBL1125212, “Dual-action cephalosporins: cephalosporin 3'-quinolone carbamates” (J Med Chem, 1991).
Converted amounts (≈) assume the structure as drawn.

Legend:
Citrobacter freundii = assay: The compound was tested in vitro for minimum inhibitory concentration against Citrobacter Freundii BS-16; type: functional
In short: (§1)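 Agar dilution on Mueller-Hinton agar using 2-fold serial dilutions, giving final 128 to 0.0156 μg/mL (extended to 0.000977 μg/mL where needed). Inoculum was overnight broth culture diluted 100-fold, about 3×10^4 CFU/spot, applied by replicator. MIC read after overnight incubation at 36 °C.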

Escherichia coli [1] = assay: The compound was tested in vitro for minimum inhibitory concentration against Escherichia coli ATCC 25922; type: functional; in short: as §1
Escherichia coli [2] = assay: Minimum inhibitory concentration required to inhibit the activity of Escherichia coli ATCC 25922; type: functional; in short: as §1
Escherichia coli [3] = assay: Minimum inhibitory concentration required to inhibit the activity of Escherichia coli UB1005; type: functional; in short: as §1
Escherichia coli [4] = assay: Minimum inhibitory concentration for inhibition of [14C]- Pen G binding to Escherichia coli UB1005; type: functional
In short: (§2)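 Membranes from sonicated E. coli UB1005 were solubilized. Binding to penicillin-binding proteins was measured as inhibition of [14C]penicillin G binding.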

Escherichia coli [5] = assay: The compound was tested in vitro for minimum inhibitory concentration against Escherichia coli 257; type: functional; in short: as §1
Enterococcus faecalis = assay: The compound was tested in vitro for minimum inhibitory concentration against Enterococcus faecalis ATCC 29212; type: functional; in short: as §1
Escherichia coli [6] = assay: The compound was tested in vitro for minimum inhibitory concentration against Escherichia coli TEM-1; type: functional; in short: as §1
Enterobacter cloacae = assay: The compound was tested in vitro for minimum inhibitory concentration against Enterobacter cloacae P99; type: functional
Escherichia coli [7] = assay: Inhibitory activity on replicative DNA biosynthesis in Escherichia coli H560 (permeabilised cells); type: functional, organism-based
In short: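 E. coli H560 cells permeabilized with toluene. ATP-dependent incorporation of [3H]thymidine into trichloroacetic acid-insoluble material was measured. IC50 taken as the concentration giving 50% inhibition.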

Micrococcus luteus = assay: The compound was tested in vitro for minimum inhibitory concentration against Micrococcus luteus ATCC 9341; type: functional; in short: as §1
Proteus mirabilis = assay: The compound was tested in vitro for minimum inhibitory concentration against Proteus mirabilis 90; type: functional
In short: (§3)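 Proteus MICs by agar dilution on Mueller-Hinton medium containing 3% agar. Serial 2-fold dilutions gave final 128 to 0.0156 μg/mL (further to 0.000977 μg/mL). Inoculum was overnight broth diluted 100-fold, about 3×10^4 CFU/spot. Plates read after overnight incubation at 36 °C.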

Pseudomonas aeruginosa [8] = assay: The compound was tested in vitro for minimum inhibitory concentration against Pseudomonas aeruginosa 18S/H; type: functional; in short: as §1
Escherichia coli [9] = assay: The compound was evaluated for the inhibition of [14C]- Pen G binding to Escherichia coli UB1005 penicillin-binding protein 1a 90 kDa.; in short: as §2
Escherichia coli [10] = assay: The compound was evaluated for the inhibition of [14C]- Pen G binding to Escherichia coli UB1005 penicillin-binding protein 1b 90 kDa.; in short: as §2
Escherichia coli [11] = assay: The compound was evaluated for the inhibition of [14C]- Pen G binding to Escherichia coli UB1005 penicillin-binding protein 2 66 kDa.; in short: as §2
Escherichia coli [12] = assay: The compound was evaluated for the inhibition of [14C]- Pen G binding to Escherichia coli UB1005 penicillin-binding protein 3 60 kDa.; in short: as §2
Pseudomonas aeruginosa [13] = assay: The compound was tested in vitro for minimum inhibitory concentration against Pseudomonas aeruginosa 8780; type: functional; in short: as §1
Proteus vulgaris = assay: The compound was tested in vitro for minimum inhibitory concentration against Proteus vulgaris 1028 BC; type: functional; in short: as §3
Staphylococcus aureus [14] = assay: The compound was tested in vitro for minimum inhibitory concentration against Staphylococcus aureus 67-0; type: functional; in short: as §1
Staphylococcus aureus [15] = assay: (§4) The compound was tested in vitro for minimum inhibitory concentration against Staphylococcus aureus 753; type: functional; in short: as §1
Streptococcus pyogenes = assay: The compound was tested in vitro for minimum inhibitory concentration against Streptococcus pyogenes; type: functional
In short: (§5)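 Streptococci tested by agar dilution on brain heart infusion agar with 20 units/mL bovine liver catalase. Final drug range 128 to 0.0156 μg/mL by 2-fold steps, extended to 0.000977 μg/mL when required. Inoculum about 3×10^4 CFU/spot from overnight broth diluted 100-fold. MIC after overnight incubation at 36 °C.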

Serratia marcescens = assay: The compound was tested in vitro for minimum inhibitory concentration against Serratia marcescens 1071; type: functional; in short: as §1
Streptococcus pneumoniae = assay: The compound was tested in vitro for minimum inhibitory concentration against Streptococcus pneumoniae 6301; type: functional; in short: as §5
Staphylococcus aureus [16] = assay: The compound was tested in vitro for minimum inhibitory concentration against Staphylococcus aureus smith; type: functional; in short: as §1
Klebsiella pneumoniae = assay: The compound was tested in vitro for minimum inhibitory concentration against Klebsiella pneumoniae A; type: functional; in short: as §1
Staphylococcus aureus [17] = assay: as §4; type: functional, staphylococcus aureus smith; in short: as §1

Row | SMILES | MIC (Escherichia coli [1]) | MIC (Escherichia coli [4]) | MIC (Escherichia coli [5]) | MIC (Enterococcus faecalis) | MIC (Escherichia coli [6]) | MIC (Enterobacter cloacae) | MIC (Micrococcus luteus) | MIC (Proteus mirabilis) | MIC (Pseudomonas aeruginosa [8]) | Inhibitory concentration (Escherichia coli [9]) | Inhibitory concentration (Escherichia coli [10]) | Inhibitory concentration (Escherichia coli [11]) | Inhibitory concentration (Escherichia coli [12]) | MIC (Pseudomonas aeruginosa [13]) | MIC (Proteus vulgaris) | MIC (Staphylococcus aureus [14]) | MIC (Streptococcus pyogenes) | MIC (Serratia marcescens) | MIC (Streptococcus pneumoniae) | MIC (Staphylococcus aureus [16]) | further results
1 | N#CCC(=O)N[C@@H]1C(=O)N2C(C(=O)O)=C(COC(=O)N3CCN(c4cc5c(cc4F)c(=O)c(C(=O)O)cn5C4CC4)CC3)CS[C@H]12 | 0.063 µg/mL (≈ 0.0962 µM) | 1 µg/mL (≈ 1.53 µM) | 0.063 µg/mL (≈ 0.0962 µM) | 4 µg/mL (≈ 6.11 µM) | 0.063 µg/mL (≈ 0.0962 µM) | < 0.016 µg/mL | 0.125 µg/mL (≈ 0.191 µM) | 0.5 µg/mL (≈ 0.764 µM) | 0.5 µg/mL (≈ 0.764 µM) | > 100 µg/mL | > 100 µg/mL | > 100 µg/mL | 100 µg/mL | 1 µg/mL (≈ 1.53 µM) | 0.031 µg/mL (≈ 0.0474 µM) | 2 µg/mL (≈ 3.06 µM) | 0.031 µg/mL (≈ 0.0474 µM) | 0.125 µg/mL (≈ 0.191 µM) | 0.031 µg/mL (≈ 0.0474 µM) | 0.25 µg/mL (≈ 0.382 µM) | MIC (Citrobacter freundii): 0.063 µg/mL (≈ 0.0962 µM); MIC (Escherichia coli [2]): 0.06 µg/mL (≈ 0.0917 µM); MIC (Escherichia coli [3]): 1 µg/mL (≈ 1.53 µM); IC50 (Escherichia coli [7]): 1 µg/mL (≈ 1.53 µM); MIC (Staphylococcus aureus [15]): 1 µg/mL (≈ 1.53 µM); MIC (Klebsiella pneumoniae): 0.125 µg/mL (≈ 0.191 µM)
2 | CC(=O)OCC1=C(C(=O)O)N2C(=O)[C@@H](NC(=O)COc3ccccc3)[C@H]2SC1 | 128 µg/mL (≈ 315 µM) | > 128 µg/mL | 64 µg/mL (≈ 157 µM) | 32 µg/mL (≈ 78.7 µM) | 128 µg/mL (≈ 315 µM) | > 128 µg/mL | 0.125 µg/mL (≈ 0.308 µM) | 32 µg/mL (≈ 78.7 µM) | > 128 µg/mL | 0.5 µg/mL | 100 µg/mL | > 100 µg/mL | 10 µg/mL | > 128 µg/mL | > 128 µg/mL | 128 µg/mL (≈ 315 µM) | 0.125 µg/mL (≈ 0.308 µM) | > 128 µg/mL | 0.125 µg/mL (≈ 0.308 µM) | 0.063 µg/mL (≈ 0.155 µM) | MIC (Citrobacter freundii): > 128 µg/mL; MIC (Staphylococcus aureus [17]): 128 µg/mL (≈ 315 µM); MIC (Klebsiella pneumoniae): 128 µg/mL (≈ 315 µM)
3 | CC(C)(O/N=C(\C(=O)N[C@@H]1C(=O)N2C(C(=O)O)=C(COC(=O)N3CCN(c4cc5c(cc4F)c(=O)c(C(=O)O)cn5C4CC4)CC3)CS[C@H]12)c1csc(N)n1)C(=O)O | 0.063 µg/mL (≈ 0.0747 µM) | 1 µg/mL (≈ 1.19 µM) | 0.063 µg/mL (≈ 0.0747 µM) | 1 µg/mL (≈ 1.19 µM) | 0.063 µg/mL (≈ 0.0747 µM) | 0.63 µg/mL (≈ 0.747 µM) | 1 µg/mL (≈ 1.19 µM) | 0.25 µg/mL (≈ 0.297 µM) | 1 µg/mL (≈ 1.19 µM) | 100 µg/mL | 10 µg/mL | > 100 µg/mL | < 0.1 µg/mL | 1 µg/mL (≈ 1.19 µM) | 0.125 µg/mL (≈ 0.148 µM) | 4 µg/mL (≈ 4.75 µM) | 0.25 µg/mL (≈ 0.297 µM) | 0.5 µg/mL (≈ 0.593 µM) | 0.25 µg/mL (≈ 0.297 µM) | 1 µg/mL (≈ 1.19 µM) | MIC (Citrobacter freundii): 0.125 µg/mL (≈ 0.148 µM); MIC (Escherichia coli [2]): 0.06 µg/mL (≈ 0.0712 µM); MIC (Escherichia coli [3]): 1 µg/mL (≈ 1.19 µM); IC50 (Escherichia coli [7]): 2 µg/mL (≈ 2.37 µM); MIC (Staphylococcus aureus [15]): 4 µg/mL (≈ 4.75 µM); MIC (Klebsiella pneumoniae): 0.25 µg/mL (≈ 0.297 µM)
4 | CCN1CCN(C(=O)NC(C(=O)N[C@@H]2C(=O)N3C(C(=O)O)=C(COC(=O)N4CCN(c5cc6c(cc5F)c(=O)c(C(=O)O)cn6C5CC5)CC4)CS[C@H]23)c2ccccc2)C(=O)C1=O (stereo partly specified) | 0.063 µg/mL (≈ 0.0709 µM) | 1 µg/mL (≈ 1.13 µM) | 0.063 µg/mL (≈ 0.0709 µM) | 4 µg/mL (≈ 4.5 µM) | 0.063 µg/mL (≈ 0.0709 µM) | 0.031 µg/mL (≈ 0.0349 µM) | 0.125 µg/mL (≈ 0.141 µM) | 1 µg/mL (≈ 1.13 µM) | 1 µg/mL (≈ 1.13 µM) | 10 µg/mL | 10 µg/mL | > 100 µg/mL | 0.5 µg/mL | 2 µg/mL (≈ 2.25 µM) | 0.063 µg/mL (≈ 0.0709 µM) | 4 µg/mL (≈ 4.5 µM) | 0.063 µg/mL (≈ 0.0709 µM) | 0.125 µg/mL (≈ 0.141 µM) | 0.031 µg/mL (≈ 0.0349 µM) | 0.5 µg/mL (≈ 0.563 µM) | MIC (Citrobacter freundii): 0.063 µg/mL (≈ 0.0709 µM); MIC (Escherichia coli [2]): 0.06 µg/mL (≈ 0.0675 µM); MIC (Escherichia coli [3]): 1 µg/mL (≈ 1.13 µM); IC50 (Escherichia coli [7]): 9 µg/mL (≈ 10.1 µM); MIC (Staphylococcus aureus [15]): 1 µg/mL (≈ 1.13 µM); MIC (Klebsiella pneumoniae): 0.125 µg/mL (≈ 0.141 µM)
5 | O=CN[C@@H]1C(=O)N2C(C(=O)O)=C(COC(=O)N3CCN(c4cc5c(cc4F)c(=O)c(C(=O)O)cn5C4CC4)CC3)CS[C@H]12 | 0.063 µg/mL (≈ 0.102 µM) | 2 µg/mL (≈ 3.25 µM) | 0.063 µg/mL (≈ 0.102 µM) | 4 µg/mL (≈ 6.5 µM) | 0.063 µg/mL (≈ 0.102 µM) | 0.031 µg/mL (≈ 0.0504 µM) | 0.5 µg/mL (≈ 0.812 µM) | 1 µg/mL (≈ 1.62 µM) | 1 µg/mL (≈ 1.62 µM) | > 100 µg/mL | > 100 µg/mL | > 100 µg/mL | 100 µg/mL | 2 µg/mL (≈ 3.25 µM) | 0.063 µg/mL (≈ 0.102 µM) | 4 µg/mL (≈ 6.5 µM) | 0.125 µg/mL (≈ 0.203 µM) | 0.125 µg/mL (≈ 0.203 µM) | 0.063 µg/mL (≈ 0.102 µM) | 0.5 µg/mL (≈ 0.812 µM) | MIC (Escherichia coli [2]): 0.06 µg/mL (≈ 0.0975 µM); MIC (Escherichia coli [3]): 2 µg/mL (≈ 3.25 µM); IC50 (Escherichia coli [7]): 0.5 µg/mL (≈ 0.812 µM); MIC (Staphylococcus aureus [15]): 1 µg/mL (≈ 1.62 µM); MIC (Klebsiella pneumoniae): 0.25 µg/mL (≈ 0.406 µM)
